Values after ≈ are worked out from the molar mass of the structure shown.
What was measured:
Type in all cases: cell-based
[1] = test system: HepG2; assay: Cytotoxicity against human HepG2 cells by MTT assay
Procedure, shortened: (§1)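 In vitro cytotoxicity by MTT colorimetric read-out on human tumor cultures: BT474 (breast carcinoma), CHAGO (lung carcinoma), Hep-G2 (hepatocarcinoma), KATO-3 (gastric carcinoma) and SW-620 (colon carcinoma). Each pure isolate was tested on all five lines.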

[2] = Cytotoxicity against human BT474 cells by MTT assay; conditions: BT-474; procedure, shortened: as §1
[3] = test system: SW-620; assay: Cytotoxicity against human SW620 cells by MTT assay; procedure, shortened: as §1
[4] = Cytotoxicity against human KATO3 cells by MTT assay; procedure, shortened: as §1
[5] = Cytotoxicity against human CHAGO cells by MTT assay; procedure, shortened: as §1

## C/C1=C\CC[C@](C)(O)/C=C/[C@H](C(C)C)CCc2coc(c2)C1 [FURANOCEMBRANOID 1]
[1]
  IC50: 5.6 µg/mL (≈ 18.5 µM)
[2]
  IC50: 7.8 µg/mL (≈ 25.8 µM)
[3]
  IC50: 6.3 µg/mL (≈ 20.8 µM)
[4]
  IC50: 5.9 µg/mL (≈ 19.5 µM)
[5]
  IC50: 7 µg/mL (≈ 23.1 µM)

## CC(C)[C@H]1/C=C/[C@@](C)(O)CC[C@@H]2O[C@@]2(C)Cc2cc(co2)CC1 [FURANOCEMBRANOID 2]
[1]
  IC50: > 10 µg/mL
[2]
  IC50: 9.5 µg/mL (≈ 29.8 µM)
[3]
  IC50: 9.9 µg/mL (≈ 31.1 µM)
[4]
  IC50: 6.8 µg/mL (≈ 21.4 µM)
[5]
  IC50: > 10 µg/mL

## CC(C)[C@H]1/C=C/[C@@](C)(O)CC[C@@H](O)[C@@](C)(O)Cc2cc(co2)CC1 [FURANOCEMBRANOID 3]
[1]
  IC50: 5.7 µg/mL (≈ 16.9 µM)
[2]
  IC50: 9.6 µg/mL (≈ 28.5 µM)
[3]
  IC50: 5.6 µg/mL (≈ 16.6 µM)
[4]
  IC50: 8.2 µg/mL (≈ 24.4 µM)
[5]
  IC50: 7.1 µg/mL (≈ 21.1 µM)

## CC(C)[C@H]1/C=C/[C@@](C)(O)CC[C@@H](O)[C@@](C)(O)C[C@H]2C=C(CC1)C(=O)O2 [FURANOCEMBRANOID 4]
[1]
  IC50: 6.1 µg/mL (≈ 17.3 µM)
[2]
  IC50: 9.6 µg/mL (≈ 27.2 µM)
[3]
  IC50: 6 µg/mL (≈ 17 µM)
[4]
  IC50: 8.1 µg/mL (≈ 23 µM)
[5]
  IC50: 9.3 µg/mL (≈ 26.4 µM)
